From ChEMBL document CHEMBL1137547, “Synthesis and antifungal activities of novel 2-aminotetralin derivatives” (2007)
≈ marks a conversion by molar mass, not a printed value.

Tests used:
Format in all cases: functional
Trichophyton rubrum = test: Antifungal activity against Trichophyton rubrum
Method in brief: (§1)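 Dermatophytes were tested by NCCLS serial dilution in RPMI 1640 with 0.165 M MOPS and incubated at 28 °C. Compounds were dissolved in DMSO and diluted in medium. Strains came from ATCC or clinical isolates. The MIC was read at 7 d as the lowest concentration reducing turbidity by ≥80% relative to the drug-free control.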

Fonsecaea compacta = test: Antifungal activity against Fonsecaea compacta
Method in brief: (§2)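 NCCLS broth serial dilution in RPMI 1640 buffered with 0.165 M MOPS. Compounds were dissolved in DMSO and serially diluted in medium. Strains came from ATCC or clinical isolates. The growth MIC for filamentous fungi was read at 7 d, taken as the lowest concentration giving ≥80% turbidity inhibition versus the growth control.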

Aspergillus fumigatus = test: Antifungal activity against Aspergillus fumigatus; method in brief: as §2
Microsporum = test: Antifungal activity against Microsporum gypseum; method in brief: as §1
Cryptococcus neoformans = test: Antifungal activity against Cryptococcus neoformans after 72 hrs
Method in brief: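 Cryptococcus neoformans was tested by NCCLS serial dilution in MOPS-buffered (0.165 M) RPMI 1640 at 35 °C. Compounds were dissolved in DMSO and diluted in medium. The MIC was read at 72 h as the lowest concentration giving turbidity inhibition of ≥80% relative to the growth control.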

Candida parapsilosis = test: Antifungal activity against Candida parapsilosis after 24 hrs; settings: Lodderomyces parapsilosis
Method in brief: (§3)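 Candida yeasts were tested by NCCLS microdilution in RPMI 1640 buffered with 0.165 M MOPS and incubated at 35 °C. Compounds were dissolved in DMSO and serially diluted in medium. Isolates came from ATCC or the clinic. The MIC was read at 24 h as the lowest concentration achieving ≥80% growth inhibition versus the control.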

Candida albicans [1] = test: Antifungal activity against Candida albicans after 24 hrs; method in brief: as §3
Candida albicans [2] = test: Antifungal activity against fluconazole-resistant Candida albicans 0511655 after 24 hrs
Method in brief: (§4)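 Broth serial dilution MIC per NCCLS in 96-well format; medium RPMI 1640 buffered with 0.165 M MOPS; compounds dissolved in DMSO and serially diluted in medium; clinical C. albicans isolates incubated at 35 °C, read at 24 h; MIC = lowest concentration giving turbidity […] inhibition relative to growth control; fluconazole and I-6 as control drugs.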

Candida albicans [3] = test: Antifungal activity against fluconazole-resistant Candida albicans 25 after 24 hrs; method in brief: as §4
Candida albicans [4] = test: Antifungal activity against fluconazole-resistant Candida albicans 01010 after 24 hrs; method in brief: as §4
Candida albicans [5] = test: Antifungal activity against fluconazole-resistant Candida albicans 18 after 24 hrs; method in brief: as §4

Structure (SMILES) | MIC (Trichophyton rubrum) [µM] | MIC (Fonsecaea compacta) [µM] | MIC (Aspergillus fumigatus) [µM] | MIC (Microsporum) [µM] | MIC (Cryptococcus neoformans) [µM] | MIC (Candida parapsilosis) [µM] | MIC (Candida albicans [1]) [µM] | MIC (Candida albicans [2]) [µM] | MIC (Candida albicans [3]) [µM] | MIC (Candida albicans [4]) [µM] | MIC (Candida albicans [5]) [µM]
CCCCCCCCCCCCCCCCCCNC1CCc2c(cccc2OC)C1 (stereo not given) | 32 (≈ 13.8 µg/mL) | 64 (≈ 27.5 µg/mL) | > 64 | 16 (≈ 6.88 µg/mL) | > 64 | > 64 | > 64 | – | – | – | –
CCCCCCCCCCCCCCCCCCNC1CCc2cc(OC)ccc2C1 (stereo not given) | 8 (≈ 3.44 µg/mL) | > 64 | > 64 | > 64 | > 64 | > 64 | 64 (≈ 27.5 µg/mL) | – | – | – | –
CCCCCCCCCCCCCCCCCCNC1CCc2ccc(OC)cc2C1 (stereo not given) | 8 (≈ 3.44 µg/mL) | > 64 | > 64 | 64 (≈ 27.5 µg/mL) | > 64 | > 64 | > 64 | – | – | – | –
CCCCCCCCCCCCCCCCCCNC1CCc2cccc(OC)c2C1 (stereo not given) | 2 (≈ 0.859 µg/mL) | > 64 | > 64 | 64 (≈ 27.5 µg/mL) | 64 (≈ 27.5 µg/mL) | > 64 | > 64 | – | – | – | –
CCCCCCCCCCCCCCCCCCNC1CCc2c(O)cccc2C1 (stereo not given) | 16 (≈ 6.65 µg/mL) | > 64 | > 64 | > 64 | > 64 | > 64 | 64 (≈ 26.6 µg/mL) | – | – | – | –
CCCCCCCCCCCCCCCCCCNC1CCc2cc(O)ccc2C1 (stereo not given) | 8 (≈ 3.33 µg/mL) | > 64 | > 64 | 64 (≈ 26.6 µg/mL) | > 64 | > 64 | 32 (≈ 13.3 µg/mL) | – | – | – | –
CCCCCCCCCCCCCCCCCCNC1CCc2ccc(O)cc2C1 (stereo not given) | 2 (≈ 0.831 µg/mL) | 64 (≈ 26.6 µg/mL) | > 64 | > 64 | > 64 | > 64 | 16 (≈ 6.65 µg/mL) | – | – | – | –
Oc1cccc2c1CCC(Nc1ccccc1)C2 (stereo not given) | 8 (≈ 1.91 µg/mL) | > 64 | > 64 | > 64 | > 64 | > 64 | > 64 | – | – | – | –
COc1cccc2c1CCC(Nc1ccccc1)C2 (stereo not given) | 2 (≈ 0.507 µg/mL) | > 64 | > 64 | 32 (≈ 8.11 µg/mL) | > 64 | > 64 | > 64 | – | – | – | –
COc1ccc2c(c1)CCC(Nc1ccccc1)C2 (stereo not given) | 0.5 (≈ 0.127 µg/mL) | > 64 | > 64 | 32 (≈ 8.11 µg/mL) | > 64 | > 64 | > 64 | – | – | – | –
COc1ccc2c(c1)CC(Nc1ccccc1)CC2 (stereo not given) | 4 (≈ 1.01 µg/mL) | > 64 | > 64 | 64 (≈ 16.2 µg/mL) | 64 (≈ 16.2 µg/mL) | > 64 | > 64 | – | – | – | –
Oc1cccc2c1CC(Nc1ccccc1)CC2 (stereo not given) | 4 (≈ 0.957 µg/mL) | 64 (≈ 15.3 µg/mL) | > 64 | 32 (≈ 7.66 µg/mL) | 32 (≈ 7.66 µg/mL) | > 64 | > 64 | – | – | – | –
CCCCCCCCCCCCCCNC1CCc2c(cccc2OC)C1 (stereo not given) | 8 (≈ 2.99 µg/mL) | 64 (≈ 23.9 µg/mL) | > 64 | > 64 | 32 (≈ 12 µg/mL) | > 64 | > 64 | – | – | – | –
CCCCCCCCCCCCCCNC1CCc2ccc(OC)cc2C1 (stereo not given) | 0.0625 (≈ 0.0234 µg/mL) | 64 (≈ 23.9 µg/mL) | > 64 | 4 (≈ 1.49 µg/mL) | 16 (≈ 5.98 µg/mL) | > 64 | 4 (≈ 1.49 µg/mL) | – | – | – | –
CCCCCCCCCCCCCCNC1CCc2cccc(OC)c2C1 (stereo not given) | 0.5 (≈ 0.187 µg/mL) | 32 (≈ 12 µg/mL) | > 64 | 2 (≈ 0.747 µg/mL) | 32 (≈ 12 µg/mL) | 16 (≈ 5.98 µg/mL) | 4 (≈ 1.49 µg/mL) | – | – | – | –
COc1cccc2c1CC(Nc1ccccc1)CC2 (stereo not given) | 4 (≈ 1.01 µg/mL) | > 64 | > 64 | 32 (≈ 8.11 µg/mL) | > 64 | > 64 | > 64 | – | – | – | –
CCCCCCCCCCCCCCNC1CCc2c(O)cccc2C1 (stereo not given) | 0.5 (≈ 0.18 µg/mL) | > 64 | > 64 | 4 (≈ 1.44 µg/mL) | 8 (≈ 2.88 µg/mL) | > 64 | 8 (≈ 2.88 µg/mL) | – | – | – | –
CCCCCCCCCCCCCCNC1CCc2cc(O)ccc2C1 (stereo not given) | 0.5 (≈ 0.18 µg/mL) | > 64 | > 64 | 2 (≈ 0.719 µg/mL) | > 4 | 32 (≈ 11.5 µg/mL) | 2 (≈ 0.719 µg/mL) | – | – | – | –
Oc1ccc2c(c1)CC(Nc1ccccc1)CC2 (stereo not given) | 8 (≈ 1.91 µg/mL) | 32 (≈ 7.66 µg/mL) | > 64 | 16 (≈ 3.83 µg/mL) | 16 (≈ 3.83 µg/mL) | > 64 | 32 (≈ 7.66 µg/mL) | – | – | – | –
COc1ccc2c(c1)CCC(NCc1ccccc1)C2 (stereo not given) | 16 (≈ 4.28 µg/mL) | > 64 | > 64 | > 64 | > 64 | > 64 | 30 (≈ 8.02 µg/mL) | – | – | – | –
CCCCCCCCCCCCCCNC1CCc2ccc(O)cc2C1 (stereo not given) | 0.5 (≈ 0.18 µg/mL) | 8 (≈ 2.88 µg/mL) | > 64 | 4 (≈ 1.44 µg/mL) | 8 (≈ 2.88 µg/mL) | 4 (≈ 1.44 µg/mL) | 4 (≈ 1.44 µg/mL) | – | – | – | –
CCCCCCCCCCCCCCNC1CCc2cc(OC)ccc2C1 (stereo not given) | 16 (≈ 5.98 µg/mL) | > 64 | > 64 | > 64 | 64 (≈ 23.9 µg/mL) | > 64 | 32 (≈ 12 µg/mL) | – | – | – | –
Oc1ccc2c(c1)CCC(Nc1ccccc1)C2 (stereo not given) | 8 (≈ 1.91 µg/mL) | 64 (≈ 15.3 µg/mL) | > 64 | 32 (≈ 7.66 µg/mL) | 64 (≈ 15.3 µg/mL) | 64 (≈ 15.3 µg/mL) | 64 (≈ 15.3 µg/mL) | – | – | – | –
CCCCCCCCCCCCCCCCCCNC1CCc2cccc(O)c2C1 (stereo not given) | 2 (≈ 0.831 µg/mL) | 64 (≈ 26.6 µg/mL) | > 64 | > 64 | > 64 | > 64 | > 64 | – | – | – | –
CCCCCCCCCCCCCCNC1CCc2cccc(O)c2C1 (stereo not given) | 0.125 (≈ 0.0449 µg/mL) | 16 (≈ 5.75 µg/mL) | 16 (≈ 5.75 µg/mL) | 4 (≈ 1.44 µg/mL) | 32 (≈ 11.5 µg/mL) | 64 (≈ 23 µg/mL) | 16 (≈ 5.75 µg/mL) | – | – | – | –
COc1cccc2c1CCC(NCc1ccccc1)C2 (stereo not given) | 16 (≈ 4.28 µg/mL) | 32 (≈ 8.56 µg/mL) | > 64 | 64 (≈ 17.1 µg/mL) | 64 (≈ 17.1 µg/mL) | > 64 | 32 (≈ 8.56 µg/mL) | – | – | – | –
C[C@@H]1[C@H](O)[C@@H](C)/C=C/C=C/C=C/C=C/C=C/C=C/C=C/[C@H](O[C@@H]2O[C@H](C)[C@@H](O)[C@H](N)[C@@H]2O)C[C@@H]2O[C@](O)(C[C@@H](O)C[C@@H](O)[C@H](O)CC[C@@H](O)C[C@@H](O)CC(=O)O[C@H]1C)C[C@H](O)[C@H]2C(=O)O [AMPHOTERICIN B] | – | – | – | – | – | – | – | 0.25 (≈ 0.231 µg/mL) | 0.5 (≈ 0.462 µg/mL) | 0.64 (≈ 0.591 µg/mL) | 2 (≈ 1.85 µg/mL)
CCC(C)n1ncn(-c2ccc(N3CCN(c4ccc(OCC5COC(Cn6cncn6)(c6ccc(Cl)cc6Cl)O5)cc4)CC3)cc2)c1=O (stereo not given) [ITRACONAZOLE] | – | – | – | – | – | – | – | 64 (≈ 45.2 µg/mL) | > 64 | > 64 | > 64
